# pEC50, pIC50: −log10 of the molar value.
# What was measured:
# [1] = molecular target: T1, Phosphotyrosine protein phosphatase (Mycobacterium tuberculosis, UniProt A0A045ISB3); assay: Inhibition of Mycobacterium tuberculosis His-tagged PtpB expressed in Escherichia coli Rosetta 2 (DE3) using pNPP as substrate after 30 mins by spectrophotometric method
# T1 sequence (A0A045ISB3 whole entry): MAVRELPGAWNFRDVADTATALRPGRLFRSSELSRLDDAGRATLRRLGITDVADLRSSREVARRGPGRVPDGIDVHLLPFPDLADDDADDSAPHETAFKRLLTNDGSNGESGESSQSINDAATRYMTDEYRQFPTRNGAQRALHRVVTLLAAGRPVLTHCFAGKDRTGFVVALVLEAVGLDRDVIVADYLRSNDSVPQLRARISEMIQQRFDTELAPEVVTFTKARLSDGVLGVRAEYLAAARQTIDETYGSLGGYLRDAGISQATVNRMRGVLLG
# [2] = molecular target: T2, Tyrosine-protein phosphatase non-receptor type 1 (Homo sapiens, UniProt P18031); assay: Inhibition of human PTPN1 expressed in Escherichia coli Rosetta 2 (DE3) using pNPP as substrate after 45 mins by spectrophotometric method
# T2 sequence (P18031 whole entry): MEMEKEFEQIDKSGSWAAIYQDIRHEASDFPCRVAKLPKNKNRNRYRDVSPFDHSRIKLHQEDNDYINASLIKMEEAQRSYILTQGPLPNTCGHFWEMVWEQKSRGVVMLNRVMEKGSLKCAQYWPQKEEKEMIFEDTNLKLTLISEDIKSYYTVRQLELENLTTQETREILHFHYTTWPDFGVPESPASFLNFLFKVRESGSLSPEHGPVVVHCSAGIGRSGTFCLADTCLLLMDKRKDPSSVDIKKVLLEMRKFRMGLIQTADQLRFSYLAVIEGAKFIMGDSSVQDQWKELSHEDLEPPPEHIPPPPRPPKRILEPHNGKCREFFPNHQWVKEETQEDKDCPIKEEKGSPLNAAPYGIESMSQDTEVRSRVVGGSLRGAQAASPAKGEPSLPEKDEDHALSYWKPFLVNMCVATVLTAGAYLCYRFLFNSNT
# [3] = molecular target: T3, Tyrosine-protein phosphatase non-receptor type 2 (Homo sapiens, UniProt P17706); assay: Inhibition of human PTPN2 expressed in Escherichia coli Rosetta 2 (DE3) using pNPP as substrate after 45 mins by spectrophotometric method
# T3 sequence (P17706 whole entry): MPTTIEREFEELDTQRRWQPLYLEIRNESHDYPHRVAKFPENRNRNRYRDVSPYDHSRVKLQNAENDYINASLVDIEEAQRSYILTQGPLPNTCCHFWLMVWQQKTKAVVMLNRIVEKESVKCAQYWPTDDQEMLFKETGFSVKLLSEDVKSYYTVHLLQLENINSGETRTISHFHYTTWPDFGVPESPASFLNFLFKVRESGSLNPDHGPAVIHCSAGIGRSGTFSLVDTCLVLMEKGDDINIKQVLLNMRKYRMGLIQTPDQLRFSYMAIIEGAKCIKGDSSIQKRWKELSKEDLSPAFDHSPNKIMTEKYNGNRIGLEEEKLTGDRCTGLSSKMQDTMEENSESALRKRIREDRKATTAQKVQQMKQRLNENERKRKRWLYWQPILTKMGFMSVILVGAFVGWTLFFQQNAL
# [4] = molecular target: T4, Tyrosine-protein phosphatase non-receptor type 5 (Homo sapiens, UniProt P54829); assay: Inhibition of human PTPN5 expressed in Escherichia coli Rosetta 2 (DE3) using pNPP as substrate after 45 mins by spectrophotometric method
# T4 sequence (P54829 whole entry): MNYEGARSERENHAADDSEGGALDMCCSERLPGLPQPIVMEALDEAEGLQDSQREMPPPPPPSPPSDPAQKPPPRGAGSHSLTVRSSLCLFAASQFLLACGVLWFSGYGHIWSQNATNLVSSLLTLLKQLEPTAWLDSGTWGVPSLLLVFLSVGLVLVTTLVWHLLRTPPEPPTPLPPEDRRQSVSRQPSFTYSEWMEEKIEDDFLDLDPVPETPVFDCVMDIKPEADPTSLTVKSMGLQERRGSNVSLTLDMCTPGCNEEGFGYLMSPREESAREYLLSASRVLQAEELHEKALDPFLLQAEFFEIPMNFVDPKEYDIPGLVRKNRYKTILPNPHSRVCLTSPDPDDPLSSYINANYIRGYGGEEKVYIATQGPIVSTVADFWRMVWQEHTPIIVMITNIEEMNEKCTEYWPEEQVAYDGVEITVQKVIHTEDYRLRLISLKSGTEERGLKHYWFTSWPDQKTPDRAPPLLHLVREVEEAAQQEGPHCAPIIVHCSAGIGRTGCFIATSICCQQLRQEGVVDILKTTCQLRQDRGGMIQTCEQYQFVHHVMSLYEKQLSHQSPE
# [5] = tested on: Mycobacterium tuberculosis; assay: Antitubercular activity against Mycobacterium tuberculosis H37Rv after 5 days at 200 uM relative to control; format: functional; settings: 120 h
# Outline: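 M. tuberculosis grown in liquid culture with compound at a fixed 200 μM for 5 days. Growth inhibition expressed as percent of control.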
# [6] = tested on: Mycobacterium tuberculosis; assay: Antitubercular activity against Mycobacterium tuberculosis H37Rv after 5 days; format: functional, organism-based; settings: 120 h
# [7] = Inhibition of refolded rhodanese (unknown origin) preincubated with Escherichia coli GroEL/GroES for 60 mins by measuring rhodanese enzyme activity followed by compound addition by Fe(SCN)3 dye based spectrometric analysis; design: species or system Homo sapiens
# [8] = molecular target: T5, Malate dehydrogenase, mitochondrial (Sus scrofa, UniProt P00346); assay: Inhibition of refolded pig heart mitochondrial MDH preincubated with Escherichia coli GroEL/GroES for 45 mins using sodium mesoxalate as substrate followed by compound addition and measured after 20 to 30 mins by spectrometric analysis
# T5 sequence (P00346 whole entry): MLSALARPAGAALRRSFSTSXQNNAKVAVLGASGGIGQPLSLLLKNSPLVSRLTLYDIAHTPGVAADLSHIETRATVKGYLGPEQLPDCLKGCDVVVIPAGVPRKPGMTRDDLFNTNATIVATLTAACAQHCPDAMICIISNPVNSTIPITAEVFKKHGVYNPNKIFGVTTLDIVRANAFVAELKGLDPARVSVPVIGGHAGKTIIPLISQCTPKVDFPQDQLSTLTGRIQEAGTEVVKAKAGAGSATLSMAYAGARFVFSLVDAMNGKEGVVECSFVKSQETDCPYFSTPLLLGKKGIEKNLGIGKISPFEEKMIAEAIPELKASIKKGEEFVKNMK
# [9] = molecular target: T6, E. coli GroEL/ES (Escherichia coli, UniProt P0A6F5); assay: Inhibition of Escherichia coli GroEL expressed in Escherichia coli DH5alpha/Escherichia coli GroES expressed in Escherichia coli BL21 (DE3) assessed as reduction in GroEL/GroES-mediated denatured rhodanese refolding by measuring rhodanese enzyme activity after 45 mins by Fe(SCN)3 dye based spectrometric analysis
# [10] = molecular target: T6, E. coli GroEL/ES; assay: Inhibition of Escherichia coli GroEL expressed in Escherichia coliDH5alpha/Escherichia coli GroES expressed in Escherichia coli BL21 (DE3) assessed as reduction in GroEL/GroES-mediated denatured pig heart mitochondrial MDH refolding by measuring MDH enzyme activity using sodium mesoxalate as substrate after 20 to 40 mins by spectrometric analysis
# [11] = molecular target: HSP60/HSP10 (Homo sapiens, UniProt P10809); assay: Inhibition of human HSP60 expressed in Escherichia coli Rosetta 2(DE3)/human HSP10 expressed in Escherichia coli Rosetta 2(DE3) pLysS cells assessed as reduction in HSP60/HSP10-mediated denatured pig heart mitochondrial MDH refolding by measuring MDH enzyme activity using sodium mesoxalate as substrate after 40 to 60 mins by spectrometric analysis
# [12] = Cytotoxicity against human THLE3 cells assessed as reduction in cell viability after 48 hrs by Alamar blue assay; format: cell-based
# Outline: (§1)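 Alamar Blue viability read-out. Human liver (THLE-3) and kidney (HEK 293) cells incubated with compound for 48 h. Tested in dose-response to derive CC50.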
# [13] = Cytotoxicity against human HEK293 cells assessed as reduction in cell viability after 48 hrs by Alamar blue assay; format: cell-based; outline: as §1
# HSP60/HSP10, sequence (P10809 whole entry): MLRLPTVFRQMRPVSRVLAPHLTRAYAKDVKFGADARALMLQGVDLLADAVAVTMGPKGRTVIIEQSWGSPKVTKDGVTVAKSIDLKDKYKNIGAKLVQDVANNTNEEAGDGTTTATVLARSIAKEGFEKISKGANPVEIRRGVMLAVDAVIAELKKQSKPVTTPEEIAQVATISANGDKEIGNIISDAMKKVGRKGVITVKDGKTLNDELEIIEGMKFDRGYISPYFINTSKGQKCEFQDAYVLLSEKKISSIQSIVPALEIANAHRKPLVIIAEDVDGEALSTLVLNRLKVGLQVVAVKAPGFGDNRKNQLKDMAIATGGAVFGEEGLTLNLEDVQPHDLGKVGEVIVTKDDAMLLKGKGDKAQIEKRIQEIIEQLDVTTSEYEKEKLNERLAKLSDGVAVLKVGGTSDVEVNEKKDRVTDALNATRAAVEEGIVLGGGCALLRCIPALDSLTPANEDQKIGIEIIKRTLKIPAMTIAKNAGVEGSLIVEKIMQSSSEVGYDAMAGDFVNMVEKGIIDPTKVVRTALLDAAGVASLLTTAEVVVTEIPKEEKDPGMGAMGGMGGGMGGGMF
# HSP60/HSP10, sequence (P61604 whole entry, further chain): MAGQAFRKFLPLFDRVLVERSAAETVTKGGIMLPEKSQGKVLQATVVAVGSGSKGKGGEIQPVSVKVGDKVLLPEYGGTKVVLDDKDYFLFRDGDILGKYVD
# T6 sequence (P0A6F5 whole entry, looked up): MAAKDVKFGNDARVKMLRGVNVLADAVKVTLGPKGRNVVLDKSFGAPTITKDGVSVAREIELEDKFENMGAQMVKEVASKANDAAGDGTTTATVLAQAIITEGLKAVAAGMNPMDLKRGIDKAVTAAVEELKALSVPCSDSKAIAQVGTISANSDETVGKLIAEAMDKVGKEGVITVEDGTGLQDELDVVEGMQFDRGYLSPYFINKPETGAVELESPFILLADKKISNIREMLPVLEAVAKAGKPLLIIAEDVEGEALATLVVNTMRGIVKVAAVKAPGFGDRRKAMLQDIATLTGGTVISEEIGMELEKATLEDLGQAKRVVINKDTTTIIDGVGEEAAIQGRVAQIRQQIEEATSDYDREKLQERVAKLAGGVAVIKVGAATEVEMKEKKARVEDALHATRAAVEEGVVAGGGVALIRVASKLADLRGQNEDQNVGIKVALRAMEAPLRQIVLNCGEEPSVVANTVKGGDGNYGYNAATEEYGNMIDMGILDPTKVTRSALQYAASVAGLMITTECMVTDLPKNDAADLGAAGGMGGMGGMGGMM
Compound,pIC50 [1],pIC50 [2],pIC50 [3],pIC50 [4],inhibition at 200 µM [5] [%],pEC50 [6],pIC50 [7],pIC50 [8],pIC50 [9],pIC50 [10],pIC50 [11],CC50 at 48 h [12] [µM],CC50 at 48 h [13] [µM]
O=[N+]([O-])c1cc(S(=O)(=O)Nc2ccc(-c3nc4ccccc4o3)cc2)ccc1Cl,4.46,4.42,4.21,4.34,52,3.71,< 4.00,< 4.20,4.36,4.70,4.77,24,85
Cc1ccc(S(=O)(=O)Nc2ccc3oc(-c4ccccc4)nc3c2)cc1,4.17,4.32,4.31,4.41,87,3.76,< 4.00,< 4.20,3.80,< 4.00,< 4.00,53,75
O=S(=O)(Nc1ccc2oc(-c3ccccc3)nc2c1)c1ccc(Cl)s1,4.27,4.12,4.14,4.36,71,< 3.70,< 4.00,< 4.20,3.63,< 4.00,4.15,43,> 100
O=S(=O)(Nc1ccc(-c2nc3ccccc3o2)cc1)c1cccc(F)c1,4.04,4.21,4.10,4.27,80,3.73,< 4.00,< 4.20,3.65,4.04,4.15,> 100,> 100
CCc1ccc(S(=O)(=O)Nc2ccc3oc(-c4ccccc4)nc3c2)cc1,4.17,4.24,4.26,4.38,87,3.83,< 4.00,< 4.20,3.63,< 4.00,< 4.00,63,81
C=Cc1ccc(S(=O)(=O)Nc2ccc(-c3nc4ccccc4o3)cc2)cc1,4.28,4.33,4.48,4.51,73,< 3.70,< 4.00,< 4.20,3.78,4.04,< 4.00,82,> 100
COc1cccc(S(=O)(=O)Nc2ccc3oc(-c4ccccc4)nc3c2)c1,< 4.00,4.07,4.06,4.36,83,3.79,< 4.00,< 4.20,3.66,< 4.00,< 4.00,37,63
CCc1ccc(S(=O)(=O)Nc2ccc(-c3nc4ccccc4o3)cc2)cc1,4.34,4.43,4.44,4.51,82,3.82,< 4.00,< 4.20,3.76,4.04,< 4.00,77,82
Cc1ccccc1S(=O)(=O)Nc1ccc2oc(-c3ccccc3)nc2c1,4.23,4.39,4.54,4.52,61,3.71,< 4.00,< 4.20,3.90,< 4.00,< 4.00,35,57
O=S(=O)(Nc1ccc(-c2nc3ccccc3o2)cc1)c1ccccc1,4.10,4.19,4.18,4.29,71,3.75,< 4.00,< 4.20,3.66,4.03,< 4.00,96,> 100
O=S(=O)(Nc1ccc(-c2nc3ccccc3o2)cc1)c1ccc(C(F)(F)F)cc1,4.28,4.46,4.42,4.41,78,3.79,< 4.00,< 4.20,3.80,4.11,4.30,71,94
O=S(=O)(Nc1ccc(-c2nc3ccccc3o2)cc1)c1ccccc1C(F)(F)F,4.24,4.36,4.21,4.28,58,< 3.70,< 4.00,< 4.20,3.78,4.12,4.13,91,> 100
O=S(=O)(Nc1ccc(-c2nc3ccccc3o2)cc1)c1cccs1,4.32,< 4.00,< 4.00,4.03,68,< 3.70,< 4.00,< 4.20,3.62,< 4.00,4.20,98,> 100

# Source: ChEMBL document CHEMBL4387722
